Activity calls are given as the source filed them. The rule behind the calls is not given here.
Experiments:
[1] = target: Voltage-gated inwardly rectifying potassium channel KCNH2 (Homo sapiens, UniProt Q12809); assay: Inhibition of human ERG channel trafficking expressed in mammalian expression system at 1 to 30 uM by HERG-Lite assay; conditions: dose 1-30 µM
Method in brief: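 HERG-lite assay scoring both channel blocking and trafficking inhibition, with test compound at 1, 10 and 30 µM. Geldanamycin (1 µM) served as the trafficking-inhibition reference and astemizole as the standard hERG binder.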

[2] = target: 3-phosphoinositide-dependent protein kinase 1 (Homo sapiens) (UniProt O15530); assay: Inhibition of human PDK1 at 1 uM using fluorescently labeled peptide substrate measured after 3 hrs by microfluidic mobility shift assay relative to control
[3] = Toxicity in Swiss mouse assessed as piloerection at 30 mg/kg, po administered twice daily via gavage for 12 days and measured on day 9; assay type: organism-based; conditions: in vivo, 288 h, time 12 day
Method in brief: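 Female Swiss mice (4 treated, 2 controls) were gavaged twice daily for 12 days, with compound in 0.5% CMC and Tween 80. Clinical signs including body coat, body weight, temperature, feed intake and general activity were monitored daily.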

[4] = Toxicity in Swiss mouse assessed as change in feces at 10 mg/kg, po administered twice daily via gavage for 5 days and measuring daily during compound dosing; assay type: organism-based; conditions: in vivo, 120 h, time 5 day
Method in brief: (§1)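 Female Swiss mice (3 treated, 2 vehicle controls) received oral gavage twice daily for 5 days, with compound formulated in 0.5% CMC and Tween 80. Body weight, body temperature, body coat, feed intake, eyes, feces and general activity were observed daily.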

SK-OV-3 [5] = assay: Antiproliferative activity against human SK-OV-3 cells after 48 hrs by MTT assay; assay type: functional, cell-based; conditions: SK-OV-3, 48 h
Method in brief: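 SK-OV-3 cells grown in McCoy's 5a with 10% FBS, 100 U/mL penicillin and 100 µg/mL streptomycin at 37 °C, 5% CO2, seeded at 10000 cells/well. Treated 48 h across 20 µM–0.001 µM. MTT (5 mg/mL in PBS) added for 4 h, DMSO solubilization, absorbance read at 550 nm. Four-parameter curve fit of % inhibition.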

[6] = target: Phosphatidylinositol 4,5-bisphosphate 3-kinase catalytic subunit delta isoform (Homo sapiens) (UniProt O00329); assay: Inhibition of human PI3kdelta at 1 uM using fluorescently labeled peptide substrate measured after 3 hrs by microfluidic mobility shift assay relative to control
Method in brief: (§2)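 Single-concentration screen at 1 µM in duplicate, 1% final DMSO. Kinase (typically 1 nM), fluorescently labeled peptide substrate (typically 1 µM), ATP at Km and Mg²⁺ incubated about 3 h at 25 °C, then EDTA-quenched. Substrate and phosphorylated product separated by microfluidic electrophoresis and quantified by fluorescence.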

SK-OV-3 [7] = assay: Antitumor activity against human SK-OV-3 cells xenografted in CD1 nude mouse assessed as tumor growth inhibition at 2.5 mg/kg, po administered once daily for 27 days and measured on day 3; assay type: functional, organism-based; conditions: time 27.0 day
Method in brief: (§3)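 Female CD1 nude mice bearing subcutaneous SK-OV-3 xenografts, randomized at average tumor size 120–130 mm³, five per group. Given oral doses of 2.5, 5 or 10 mg/kg once daily for 27 days alongside a vehicle control. Tumor volume from caliper length and width as (width² × length)/2, tracked every third day. Two-way ANOVA with Dunnett's test, n=5.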

HCT-116 = assay: Antitumor activity against human HCT-116 cells xenografted in CD1 nude mouse assessed as tumor growth inhibition at 2.5 mg/kg, po administered once daily for 21 days and measured on day 3; assay type: functional, organism-based; conditions: time 21.0 day
Method in brief: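 Female CD1 nude mice bearing subcutaneous HCT116 xenografts, randomized at average tumor size 120–130 mm³, five per group. Dosed orally once daily at 2.5, 5, 10 or 20 mg/kg for 21 days alongside a vehicle control. Caliper measurement of tumor volume as (width² × length)/2, monitored every third day.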

[8] = target: Ribosomal protein S6 kinase beta-1 (Homo sapiens) (UniProt P23443); assay: Inhibition of human P70S6K1 at 1 uM using fluorescently labeled peptide substrate measured after 3 hrs by microfluidic mobility shift assay relative to control; method in brief: as §2
[9] = AUC in Swiss mouse at 3 mg/kg, po via gavage by LC-MS/MS analysis; assay type: ADME, organism-based; parameters: dose 3 mg/kg; conditions: in vivo
Method in brief: (§4)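 Female Swiss mice (n=3/group), fasted overnight, given single oral gavage dose in 0.5% CMC/0.5% Tween 80 (10 mL/kg) at 1, 3 or 10 mg/kg. Serial blood sampling at 0.16–8 h into heparinized tubes. Plasma extracted with acetonitrile containing verapamil internal standard and quantified by LC-MS/MS. Cmax, Tmax, AUC and t1/2 derived from the concentration–time profile.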

[10] = Tmax in Swiss mouse at 10 mg/kg, po via gavage by LC-MS/MS analysis; assay type: ADME, organism-based; conditions: in vivo
Method in brief: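 Female Swiss mice (n=3/group) were fasted overnight, then gavaged with compound in 0.5% CMC/0.5% Tween 80 at 10 mL/kg. Serial blood samples at 0.16, 0.5, 1, 2, 4, 6 and 8 h were taken into heparinized tubes and spun to plasma. Plasma was extracted with acetonitrile containing verapamil (400 ng/mL) and quantified by LC-MS/MS against plasma calibration curves. Tmax was derived from the concentration–time profile.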

[11] = Elimination half life in Swiss mouse at 10 mg/kg, po via gavage by LC-MS/MS analysis; assay type: ADME, organism-based; conditions: in vivo, read-out: beta t1/2 (converted); method in brief: as §4
[12] = Toxicity in Swiss mouse assessed as effect on eyes at 10 mg/kg, po administered twice daily via gavage for 5 days and measuring daily during compound dosing; assay type: organism-based; conditions: in vivo, 120 h, time 5 day; method in brief: as §1
[13] = Toxicity in Swiss mouse assessed as discoloration of brain at 30 mg/kg, po administered twice daily via gavage for 5 days and measured post last dose; assay type: organism-based; conditions: in vivo, 120 h, time 5 day
Method in brief: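 Female Swiss mice (3 treated, 2 controls) were gavaged twice daily for 5 days, with compound in 0.5% CMC and Tween 80. After the last dosing the animals were sacrificed. Liver, kidney, lung, uterus and brain were excised and inspected visually for morphology and color change.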

[14] = Drug level in Swiss mouse lung at 30 mg/kg, po administered twice daily via gavage for 5 days and measured post last dose by LC-MS/MS analysis; assay type: ADME, organism-based; conditions: time 5 day, read-out: Drug uptake
Method in brief: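 Female Swiss mice (n=3) given 30 mg/kg in 0.5% CMC/Tween 80 by oral gavage twice daily for 5 days, with two vehicle controls. After sacrifice, liver, kidney, lung, uterus and brain were collected, homogenized in water and solvent-extracted. Drug concentration (ng/g) measured by LC-MS/MS.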

SK-OV-3 [15] = assay: Antitumor activity against human SK-OV-3 cells xenografted in po dosed CD1 nude mouse assessed as reduction in tumor volume administered once daily for 27 days and measured at 3 days interval during compound dosing; assay type: functional, organism-based; conditions: dose mg/kg 2.5-10, time 27.0 day; method in brief: as §3
[16] = target: Receptor-type tyrosine-protein kinase FLT3 (Homo sapiens) (UniProt P36888); assay: Inhibition of human FLT3 at 1 uM using fluorescently labeled peptide substrate measured after 3 hrs by microfluidic mobility shift assay relative to control; method in brief: as §2
[17] = target: Inhibitor of nuclear factor kappa-B kinase subunit epsilon (Homo sapiens) (UniProt Q14164); assay: Inhibition of human IKBKE at 1 uM using fluorescently labeled peptide substrate measured after 3 hrs by microfluidic mobility shift assay relative to control; method in brief: as §2
[18] = target: Phosphatidylinositol 4,5-bisphosphate 3-kinase catalytic subunit alpha isoform (Homo sapiens) (UniProt P42336); assay: Inhibition of human PI3kalpha at 1 uM using fluorescently labeled peptide substrate measured after 3 hrs by microfluidic mobility shift assay relative to control; method in brief: as §2
Sequence of Phosphatidylinositol 4,5-bisphosphate 3-kinase catalytic subunit alpha isoform (Homo sapiens) (P42336 whole entry, canonical isoform): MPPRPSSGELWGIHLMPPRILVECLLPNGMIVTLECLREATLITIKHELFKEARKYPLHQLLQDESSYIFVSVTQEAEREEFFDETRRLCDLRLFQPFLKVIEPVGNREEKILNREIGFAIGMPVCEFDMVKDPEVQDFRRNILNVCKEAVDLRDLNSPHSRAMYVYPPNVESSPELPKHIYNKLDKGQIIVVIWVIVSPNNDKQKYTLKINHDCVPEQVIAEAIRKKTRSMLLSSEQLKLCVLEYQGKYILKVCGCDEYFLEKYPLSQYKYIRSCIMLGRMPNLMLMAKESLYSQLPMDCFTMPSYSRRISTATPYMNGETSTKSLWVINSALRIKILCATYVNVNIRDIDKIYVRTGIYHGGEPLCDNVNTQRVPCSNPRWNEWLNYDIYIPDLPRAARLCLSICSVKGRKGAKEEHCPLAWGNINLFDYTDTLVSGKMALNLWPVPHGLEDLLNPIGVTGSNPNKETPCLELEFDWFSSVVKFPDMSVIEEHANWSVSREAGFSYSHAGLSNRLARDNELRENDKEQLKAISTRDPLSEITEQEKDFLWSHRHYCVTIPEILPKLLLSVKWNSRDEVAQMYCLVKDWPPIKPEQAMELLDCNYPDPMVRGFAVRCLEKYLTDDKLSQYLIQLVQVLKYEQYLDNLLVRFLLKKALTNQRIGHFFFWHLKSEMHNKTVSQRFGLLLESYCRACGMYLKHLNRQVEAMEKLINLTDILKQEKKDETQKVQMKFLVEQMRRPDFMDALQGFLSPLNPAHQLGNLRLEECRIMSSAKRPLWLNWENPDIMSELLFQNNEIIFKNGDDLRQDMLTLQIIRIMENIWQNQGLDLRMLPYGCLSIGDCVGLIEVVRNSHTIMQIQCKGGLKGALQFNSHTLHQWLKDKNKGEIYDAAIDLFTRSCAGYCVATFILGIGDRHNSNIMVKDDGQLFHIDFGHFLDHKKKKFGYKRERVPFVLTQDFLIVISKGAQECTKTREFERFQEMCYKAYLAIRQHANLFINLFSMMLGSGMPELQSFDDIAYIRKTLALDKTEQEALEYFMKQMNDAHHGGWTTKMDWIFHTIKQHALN

Sequence of 3-phosphoinositide-dependent protein kinase 1 (Homo sapiens) (O15530 whole entry, looked up): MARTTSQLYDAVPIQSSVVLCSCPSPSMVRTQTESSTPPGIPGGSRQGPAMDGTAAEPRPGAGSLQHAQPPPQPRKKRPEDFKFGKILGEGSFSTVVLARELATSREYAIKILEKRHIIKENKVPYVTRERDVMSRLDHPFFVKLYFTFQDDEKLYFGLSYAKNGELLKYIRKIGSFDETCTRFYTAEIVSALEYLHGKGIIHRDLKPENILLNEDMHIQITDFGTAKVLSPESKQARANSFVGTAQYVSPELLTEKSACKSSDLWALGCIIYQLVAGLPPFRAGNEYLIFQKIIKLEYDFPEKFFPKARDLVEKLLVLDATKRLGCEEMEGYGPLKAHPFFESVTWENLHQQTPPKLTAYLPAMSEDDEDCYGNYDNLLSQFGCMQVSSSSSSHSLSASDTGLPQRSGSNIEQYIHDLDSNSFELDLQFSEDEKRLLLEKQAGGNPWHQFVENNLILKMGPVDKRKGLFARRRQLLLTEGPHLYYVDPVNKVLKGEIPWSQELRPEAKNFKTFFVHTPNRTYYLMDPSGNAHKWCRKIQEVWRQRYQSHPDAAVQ
Sequence of Phosphatidylinositol 4,5-bisphosphate 3-kinase catalytic subunit delta isoform (Homo sapiens) (O00329 whole entry, canonical isoform): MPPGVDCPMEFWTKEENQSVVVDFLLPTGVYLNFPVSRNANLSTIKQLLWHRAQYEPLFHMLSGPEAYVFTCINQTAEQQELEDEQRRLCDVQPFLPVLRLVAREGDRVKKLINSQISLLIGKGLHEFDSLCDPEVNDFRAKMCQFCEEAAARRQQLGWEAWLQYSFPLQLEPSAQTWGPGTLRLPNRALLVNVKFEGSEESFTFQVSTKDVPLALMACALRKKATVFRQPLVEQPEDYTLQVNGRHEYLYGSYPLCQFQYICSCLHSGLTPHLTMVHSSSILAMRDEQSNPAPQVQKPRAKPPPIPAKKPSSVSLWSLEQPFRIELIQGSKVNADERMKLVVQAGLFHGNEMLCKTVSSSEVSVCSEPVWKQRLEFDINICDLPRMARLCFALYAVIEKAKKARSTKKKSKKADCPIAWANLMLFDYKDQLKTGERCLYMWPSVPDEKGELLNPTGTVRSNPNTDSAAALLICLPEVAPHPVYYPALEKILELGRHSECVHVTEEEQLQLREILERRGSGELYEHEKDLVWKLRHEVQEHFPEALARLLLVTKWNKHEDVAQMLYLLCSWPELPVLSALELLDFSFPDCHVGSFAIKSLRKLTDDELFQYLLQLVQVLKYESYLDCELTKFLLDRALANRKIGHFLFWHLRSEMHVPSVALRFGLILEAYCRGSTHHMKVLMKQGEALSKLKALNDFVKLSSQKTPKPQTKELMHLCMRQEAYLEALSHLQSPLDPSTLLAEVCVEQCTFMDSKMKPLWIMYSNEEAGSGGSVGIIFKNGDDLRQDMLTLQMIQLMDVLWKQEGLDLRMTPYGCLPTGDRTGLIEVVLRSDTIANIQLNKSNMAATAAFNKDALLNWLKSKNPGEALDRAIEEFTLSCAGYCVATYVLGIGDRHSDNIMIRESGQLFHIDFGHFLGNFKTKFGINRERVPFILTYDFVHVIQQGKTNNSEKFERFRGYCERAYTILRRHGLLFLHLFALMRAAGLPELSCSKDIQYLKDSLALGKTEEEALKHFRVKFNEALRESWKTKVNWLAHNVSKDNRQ
Sequence of Receptor-type tyrosine-protein kinase FLT3 (Homo sapiens) (P36888 whole entry): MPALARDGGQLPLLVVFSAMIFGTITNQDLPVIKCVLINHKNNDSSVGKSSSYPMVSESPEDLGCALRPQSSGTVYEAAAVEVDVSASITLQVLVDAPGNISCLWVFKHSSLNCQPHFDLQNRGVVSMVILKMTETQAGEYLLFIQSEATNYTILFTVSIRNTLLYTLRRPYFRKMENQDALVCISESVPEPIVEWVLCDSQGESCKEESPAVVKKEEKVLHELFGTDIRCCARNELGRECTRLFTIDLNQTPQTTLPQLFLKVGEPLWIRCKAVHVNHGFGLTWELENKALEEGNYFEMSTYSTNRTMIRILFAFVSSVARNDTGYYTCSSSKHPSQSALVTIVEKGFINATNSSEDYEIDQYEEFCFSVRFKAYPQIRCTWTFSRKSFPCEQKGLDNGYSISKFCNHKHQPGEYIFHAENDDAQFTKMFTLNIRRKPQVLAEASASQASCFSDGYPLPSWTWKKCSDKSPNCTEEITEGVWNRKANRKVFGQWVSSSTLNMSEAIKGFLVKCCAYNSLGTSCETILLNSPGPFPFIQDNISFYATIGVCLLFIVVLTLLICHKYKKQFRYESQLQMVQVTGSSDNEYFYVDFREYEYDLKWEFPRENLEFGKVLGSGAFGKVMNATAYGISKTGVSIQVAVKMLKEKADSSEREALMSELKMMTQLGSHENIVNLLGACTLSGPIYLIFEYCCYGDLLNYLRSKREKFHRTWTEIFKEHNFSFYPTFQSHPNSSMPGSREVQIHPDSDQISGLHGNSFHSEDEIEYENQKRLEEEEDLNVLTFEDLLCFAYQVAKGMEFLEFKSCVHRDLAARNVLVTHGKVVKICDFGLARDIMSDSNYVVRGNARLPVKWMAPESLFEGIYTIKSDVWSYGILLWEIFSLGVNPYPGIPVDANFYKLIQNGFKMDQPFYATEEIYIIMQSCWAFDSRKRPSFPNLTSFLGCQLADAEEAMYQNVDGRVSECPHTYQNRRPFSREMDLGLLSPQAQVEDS
Sequence of Inhibitor of nuclear factor kappa-B kinase subunit epsilon (Homo sapiens) (Q14164 whole entry, canonical isoform): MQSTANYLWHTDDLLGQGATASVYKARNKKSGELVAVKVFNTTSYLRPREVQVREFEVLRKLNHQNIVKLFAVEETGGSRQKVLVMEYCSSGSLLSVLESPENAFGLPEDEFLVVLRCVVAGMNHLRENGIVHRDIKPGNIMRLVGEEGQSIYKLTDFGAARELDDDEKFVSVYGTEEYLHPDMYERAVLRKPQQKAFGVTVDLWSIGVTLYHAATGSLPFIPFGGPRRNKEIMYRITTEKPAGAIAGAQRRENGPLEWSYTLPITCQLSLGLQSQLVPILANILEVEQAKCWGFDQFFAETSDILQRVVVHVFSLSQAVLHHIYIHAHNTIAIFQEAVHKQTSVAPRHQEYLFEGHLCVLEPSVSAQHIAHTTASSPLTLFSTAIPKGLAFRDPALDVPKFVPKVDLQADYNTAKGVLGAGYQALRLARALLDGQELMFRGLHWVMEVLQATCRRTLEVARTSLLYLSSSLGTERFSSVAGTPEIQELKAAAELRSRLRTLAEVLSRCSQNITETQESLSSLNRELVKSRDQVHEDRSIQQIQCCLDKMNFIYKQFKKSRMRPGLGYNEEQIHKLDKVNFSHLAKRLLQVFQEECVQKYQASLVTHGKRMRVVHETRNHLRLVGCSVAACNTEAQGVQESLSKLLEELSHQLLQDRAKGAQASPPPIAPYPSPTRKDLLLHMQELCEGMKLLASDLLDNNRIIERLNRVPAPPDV
Sequence of Ribosomal protein S6 kinase beta-1 (Homo sapiens) (P23443 whole entry, looked up): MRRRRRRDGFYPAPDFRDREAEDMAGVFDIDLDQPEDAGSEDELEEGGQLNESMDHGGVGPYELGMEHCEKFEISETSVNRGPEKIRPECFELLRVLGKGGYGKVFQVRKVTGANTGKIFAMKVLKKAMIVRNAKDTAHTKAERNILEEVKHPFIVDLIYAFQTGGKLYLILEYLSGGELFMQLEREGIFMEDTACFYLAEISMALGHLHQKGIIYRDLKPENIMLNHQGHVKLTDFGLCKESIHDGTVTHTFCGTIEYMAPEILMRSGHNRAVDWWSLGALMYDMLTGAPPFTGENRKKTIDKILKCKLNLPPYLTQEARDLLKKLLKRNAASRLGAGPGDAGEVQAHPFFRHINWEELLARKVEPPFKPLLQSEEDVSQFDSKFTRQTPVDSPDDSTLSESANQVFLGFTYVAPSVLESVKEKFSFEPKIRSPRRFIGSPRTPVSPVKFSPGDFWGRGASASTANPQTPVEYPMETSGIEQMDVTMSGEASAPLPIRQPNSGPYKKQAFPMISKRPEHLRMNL

Question: For `CN(C)C(=O)c1ccc(Oc2nc(-c3cnc(N)s3)nc(N3CCOCC3)n2)cc1`, which “inhibition (INH)” value [1] is on record?
Answer: The value was “Not Active”.

Question: And the inhibition [2]?
Answer: Its inhibition is -1%.

Question: And the Activity [3]?
Answer: Its Activity is “Toxic”.

Question: What about the Activity [4] of the same compound?
Answer: The Activity was “Non-Toxic”.

Question: And the EC50 (SK-OV-3 [5])?
Answer: Its EC50 is 500 nM.

Question: And the inhibition [6]?
Answer: The inhibition was 88%.

Question: What about the TGI (SK-OV-3 [7]) of the same compound?
Answer: Its TGI is “Active”.

Question: And the TGI (HCT-116)?
Answer: The TGI was “Active”.

Question: And the inhibition [8]?
Answer: Its inhibition is -1%.

Question: And the AUC [9]?
Answer: Its AUC is 32.1 µM·h.

Question: And the Tmax [10]?
Answer: Its Tmax is 1.67 h.

Question: And the half-life [11]?
Answer: Its half-life is 2.52 h.

Question: What about the Activity [12] of the same compound?
Answer: Its Activity is “Non-Toxic”.

Question: What about the Activity [13] of the same compound?
Answer: Its Activity is “Non-Toxic”.

Question: And the concentration at 120 h [14]?
Answer: The concentration at 120 h was 50 ng/g.

Question: What about the Activity (SK-OV-3 [15]) of the same compound?
Answer: The Activity was “Dose-dependent effect”.

Question: And the inhibition [16]?
Answer: Its inhibition is 9%.

Question: What about the inhibition [17] of the same compound?
Answer: Its inhibition is -1%.

Question: And the inhibition [18]?
Answer: The inhibition was 86%.

Source: ChEMBL document CHEMBL4699485, “Discovery and Development of SPR519 as a Potent, Selective, and Orally Bioavailable Inhibitor of PI3Kα and mTOR Kinases for the Treatment of Solid Tumors” (J Med Chem, 2020)
